Source: PMC2919362 (Chemical biology & drug design, 2010)
Where no end group is shown, it is not given here. The star is where a group is joined. 5FAM = O=C1OC2(c3ccc(O)cc3Oc3cc(O)ccc32)c2ccc(C(=O)*)cc21; Farnesyl = CC(C)=CCC/C(C)=C/CC/C(C)=C/C*

Experiments:
[1] = test system: PC-12 cells; test: CLSM of peptide uptake in PC-12 differentiated neurons; format: cell-based, rat; conditions: 1 μM, 2 h, live cells (Figure 4D)
Summary of the method: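 Neuronal differentiation and imaging. PC-12 cells were seeded at 3.9 × 10^3 cells/cm2 on poly-lysine plates and grown for 24 h. They were serum-starved for 24 h in F12K + 1% HS, then differentiated with 100 ng/mL β-NGF in the same medium for 6–8 days, refreshed every 2 days. Labelled peptide was incubated in F12K + 1% HS at 37°C, 5.0% CO2, with Hoechst 34580 and WGA–Alexa Fluor 594 counterstains. Live cells were imaged by confocal microscopy (60X).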

[2] = test system: COS-1 cells; test: CLSM of peptide uptake in live COS-1 cells; format: cell-based, African green monkey; conditions: 1 μM, 2 h, live cells (Figure 4A)
Summary of the method: (§1)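 Live-cell confocal imaging. Cells were seeded at 7.8 × 10^3 cells/cm2 and grown to about 50% confluency (about 24 h), then washed twice with PBS. Peptide (5-Fam labelled) was incubated in serum-free DMEM at 37°C, 5.0% CO2. Nuclei were stained with Hoechst 34580 (1 μg/mL final, last 20 min) and membranes with WGA–Alexa Fluor 594 (5 μg/mL final, last 10 min). Cells were then washed twice and imaged with a 60X objective; emission was read at 520/450/620 nm.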

[3] = test system: D1TNC1 astrocytes; test: CLSM of peptide uptake in live D1TNC1 astrocytes; format: cell-based, rat; conditions: 1 μM, 2 h, live cells (Figure 4C)
Summary of the method: as §1

[4] = test system: NIH/3T3 fibroblast cells; test: CLSM of peptide uptake in live NIH/3T3 fibroblasts; format: cell-based, Swiss mouse; conditions: 1 μM, 2 h, live cells (Figure 4B)
Summary of the method: as §1

[5] = test system: PC-12 cells; test: Flow cytometry of peptide uptake in PC-12 cells; format: cell-based, rat; conditions: 1 μM, 2 h, 37°C, trypsinized 15 min, triplicate (Figure 6)
[6] = test system: D1TNC1 astrocytes; test: Flow cytometry of peptide uptake in D1TNC1 astrocytes; format: cell-based, rat; conditions: 1 μM, 2 h, 37°C, trypsinized 15 min, triplicate (Figure 6)

Substance | uptake in PC-12 cells (CLSM) [1] | uptake in COS-1 cells (CLSM) [2] | uptake in D1TNC1 astrocytes (CLSM) [3] | uptake in NIH/3T3 fibroblast cells (CLSM) [4] | entry into PC12 cells compared with HeLa cells (flow cytometry) [5] | entry into astrocytes compared with HeLa cells (flow cytometry) [6]
5FAM-KKSRRC(Farnesyl)VLS [4b] | significant uptake | moderate uptake | significant uptake | moderate uptake | – | –
5-Fam-KKSRRC(S-decyl)VLS [5b] | – | – | – | – | efficiency comparable to that observed with HeLa cells | efficiency comparable to that observed with HeLa cells
